Compounds with a hit are over-represented: about 2.9% of the library has one in this group of screens.
S100A4 MyoIIA: inhibitors of S100A4-myosin IIA peptide binding, primary screen, biochemical, fluorescence polarization, TAMRA-MyoIIA peptide; Protein S100-A4 (Homo sapiens), P26447; inhibition, % at 10.7 µM; actives 0.14% (n = 360,000);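 active means mean inhibition of at least 70% across replicates, with every replicate also reaching that level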
Target sequence (P26447 whole entry, looked up): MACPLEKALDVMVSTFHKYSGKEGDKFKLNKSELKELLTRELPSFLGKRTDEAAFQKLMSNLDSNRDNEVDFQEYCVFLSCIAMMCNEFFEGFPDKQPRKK
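Test system: S100A4 monomer protein. Medium: HEPES buffer with Ca2+, pH 7.2. Reagent: fluorescent myosin IIA peptide, 5 nM. Compound dosing: single-point compound testing. Timing: 5 min between mix addition and reading. Benchmarks: DMSO neutral and TFP positive wells.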
SIRT5 inh: SIRT5 desuccinylase inhibitors, primary screen, biochemical, fluorescence imaging, single point, set 5; NAD-dependent protein deacylase sirtuin-5, mitochondrial (Homo sapiens), Q9NXA8; Purified SirT5, succinyl-peptide AMC, trypsin-coupled fluorescence; inhibition, % at 15 µM; actives 1.1% (n = 330,000); AID 652115, 2013; in the data active means inhibition above about 15%
Target sequence (Q9NXA8 whole entry, looked up): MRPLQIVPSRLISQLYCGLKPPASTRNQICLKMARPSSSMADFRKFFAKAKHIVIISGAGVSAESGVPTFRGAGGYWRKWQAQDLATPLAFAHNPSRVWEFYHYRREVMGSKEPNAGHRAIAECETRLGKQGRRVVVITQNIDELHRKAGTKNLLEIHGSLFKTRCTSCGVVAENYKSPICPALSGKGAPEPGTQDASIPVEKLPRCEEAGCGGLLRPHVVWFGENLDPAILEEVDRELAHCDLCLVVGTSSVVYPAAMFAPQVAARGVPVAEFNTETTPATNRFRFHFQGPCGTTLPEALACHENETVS
DENV2 CPE: inhibitors of DENV2 cytopathic effect, primary screen, cell-based, plate reader, single concentration. DENV2-infected cells, cytopathic effect rescue. CPE inhibition, % at 9.99 µM. actives 1.7% (n = 350,000); in the data active means CPE inhibition above about 20%, passing the limit was not always enough; tested in BHK-21 cells;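 further: 0% = median of neutral control wells and 100% = median of positive control wells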
PGC1a acetyl inh: inhibitors of PGC1a acetylation signal, primary screen, cell-based, U2OS, AlphaScreen, inhibitor mode | actives 0.17% (n = 350,000) | inhibition, % at 15.6 µM | AID 651687, 2012 | AlphaScreen anti-acetyl-lysine; with virally co-expressed GCN5 acetyltransferase;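 active means every replicate shows inhibition of at least 40%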;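 further: 0% = neutral control wells and 100% = positive control wells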
C2C12 statin: suppressors of statin myotoxicity in C2C12 myotubes, primary screen, cell-based, single point, plate reader; C2C12 myotubes + simvastatin, ATP luminescence, 48 h; scaled: DMSO 0, geranylgeraniol control 100; rescue of ATP level, % at 7.49 µM; actives 0.78% (n = 330,000);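 active means mean ATP rescue above about 67%, or every replicate alone reaching that limit, limit read from the data, passing the limit was not always enough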;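 further: myotubes were challenged with 10 µM simvastatin during compound exposure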
* marks the source's active call; other numbers are inactive results.

`CCO[C@@H]1OC(C(=O)NC2CC2)=C[C@H](C2CCCCC2)[C@H]1CCCO` gave PGC1a acetyl inh 4 and C2C12 statin 12.
Screening CCCNC(=O)C[C@H]1CC[C@H]2[C@@H](COC[C@H](O)CN2CC2CCCCC2)O1 returned S100A4 MyoIIA 9, SIRT5 inh 9, DENV2 CPE 4, PGC1a acetyl inh -4 and C2C12 statin -2.
`Cc1csc(NC(=O)c2c(-c3c(Cl)cccc3Cl)noc2C)n1` gave PGC1a acetyl inh 10 and C2C12 statin -27.
`CCC(=O)N(C)C[C@H]1Oc2cc(C#CC3CCCC3)ccc2S(=O)(=O)N([C@@H](C)CO)C[C@@H]1C` gave S100A4 MyoIIA 18, SIRT5 inh 5, DENV2 CPE 17, PGC1a acetyl inh -2 and C2C12 statin -12.
Screening CC(C)(CO)CNc1ccn2nccc2n1 returned S100A4 MyoIIA -2, SIRT5 inh -8, DENV2 CPE inconclusive, PGC1a acetyl inh 43* and C2C12 statin -1.
O=[N+]([O-])c1ccccc1N=Nc1ccc(O)cc1O was read as S100A4 MyoIIA 4, DENV2 CPE -6, PGC1a acetyl inh 8 and C2C12 statin 0.
`COC(=O)C[C@@H]1C[C@@H]2c3cc(NC(=O)CC4CC4)ccc3O[C@@H]2[C@@H](CO)O1` gave S100A4 MyoIIA -6, SIRT5 inh -5, DENV2 CPE 2, PGC1a acetyl inh 4 and C2C12 statin -2.
`O=C(O)[C@H]1[C@H](CO)[C@H]2Cn3c(ccc(C4=CCCCC4)c3=O)[C@H]2N1Cc1ccc2c(c1)OCO2` gave S100A4 MyoIIA 24, SIRT5 inh -1, DENV2 CPE 1 and C2C12 statin 36.
`CN1c2ccc(-c3cccc(C#N)c3)cc2[C@@H]2[C@@H](CCN2S(=O)(=O)c2cccc(F)c2)[C@@H]1CO` gave DENV2 CPE 73*, PGC1a acetyl inh -15 and C2C12 statin -43.
Screening c1ccc(C[C@H]2CNCCN2CCCCC2CCCCC2)cc1 returned S100A4 MyoIIA -13, DENV2 CPE -15 and C2C12 statin -7.
COc1ccc(C2C(Oc3ccccc3)C(=O)N2c2ccc(C)c(C)c2)cc1OC (centres undefined) was read as PGC1a acetyl inh 0 and C2C12 statin 56.
Screening CC(=O)Nc1ccc2c(c1)C(=O)N(C)[C@@H]1CC[C@@H](CC(=O)N3CCc4ccccc4C3)O[C@@H]1CO2 returned DENV2 CPE 5, PGC1a acetyl inh 1 and C2C12 statin 26.
Screening S=C(c1ccc(-c2ccccc2Cl)o1)N1CCOCC1 returned PGC1a acetyl inh 11 and C2C12 statin 78*.
CC1(c2ccccc2)CC(C)(C)N2C(=O)C3(C(C#N)=C(N)Oc4cc(O)ccc43)c3cccc1c32 (centres undefined) was read as S100A4 MyoIIA 1, SIRT5 inh 1, DENV2 CPE -3, PGC1a acetyl inh -1 and C2C12 statin 87*.
`O=C(CC(=O)NCc1cccnc1)NCc1cccnc1` gave PGC1a acetyl inh -5 and C2C12 statin 111*.
CCc1ccc(NC(=O)CSc2nnc(CC)c(CC)n2)cc1 was read as PGC1a acetyl inh -17.
For O=C(c1cccnc1)N1CC[C@@H]2[C@@H](CO)Nc3ccc(C4=CCCCC4)cc3[C@@H]21 the results were S100A4 MyoIIA -11, SIRT5 inh 17*, DENV2 CPE inconclusive, PGC1a acetyl inh 9 and C2C12 statin -2.
`C[C@H](CO)N1C[C@H](C)[C@@H](CN(C)CC2CCCCC2)Oc2ccc(NS(=O)(=O)c3ccc(F)cc3)cc2CC1=O` gave S100A4 MyoIIA 1, SIRT5 inh 16*, DENV2 CPE 0, PGC1a acetyl inh 4 and C2C12 statin 46.
COc1ccc(CN(C)C[C@H]2Oc3ccc(NS(=O)(=O)c4ccc(Cl)cc4)cc3CC(=O)N([C@H](C)CO)C[C@@H]2C)cc1 was read as S100A4 MyoIIA 28, DENV2 CPE -2 and PGC1a acetyl inh -8.
Screening CCc1ccccc1NC(=O)CNC(=O)CNC(=O)c1cccs1 returned S100A4 MyoIIA -6, SIRT5 inh 53*, DENV2 CPE -16, PGC1a acetyl inh -1 and C2C12 statin -21.
`O=C(C[C@@H]1C[C@@H]2c3cc(NC(=O)CC4CC4)ccc3O[C@@H]2[C@H](CO)O1)NCCN1CCCCC1` gave S100A4 MyoIIA 7, SIRT5 inh -1, DENV2 CPE -3, PGC1a acetyl inh -3 and C2C12 statin 7.
Screening C[C@@H]1CCCCO[C@H](CN(C)Cc2ccc(C(F)(F)F)cc2)[C@@H](C)CN([C@@H](C)CO)C(=O)c2cc(NS(=O)(=O)c3cn(C)cn3)ccc2O1 returned S100A4 MyoIIA -5, SIRT5 inh 10, DENV2 CPE -6 and PGC1a acetyl inh 4.
`CN(C)CC(=O)N[C@@H]1CC[C@@H](CC(=O)NCc2ccccc2F)O[C@H]1CO` gave S100A4 MyoIIA 16, SIRT5 inh -2, DENV2 CPE -1, PGC1a acetyl inh 2 and C2C12 statin -3.
For O=C(c1cccnc1)N1CC[C@@H]2[C@H](CO)Nc3ccc(C4=CCCCC4)cc3[C@@H]21 the results were S100A4 MyoIIA 8, SIRT5 inh -8, DENV2 CPE -5 and PGC1a acetyl inh -4.
Screening C[C@H](CO)N1C[C@H](C)[C@@H](CN(C)Cc2ccccc2)Oc2c(NC(=O)c3ccc(-c4nccs4)cc3)cccc2C1=O returned S100A4 MyoIIA -1, SIRT5 inh 5, DENV2 CPE -1, PGC1a acetyl inh 10 and C2C12 statin 42.
For COc1ccccc1N(CC(=O)NC(C)(C)C)C(=O)Cn1nnc(-c2ccc(C)o2)n1 the results were PGC1a acetyl inh -11 and C2C12 statin 11.
